Several values for one entry are separate records, joined by “and”; a condition that tells them apart may be missing. Identical values can stand only once.
Experiments:
[1] = system: MT4; assay: Cytotoxicity based on the reduction of the viability of mock-infected MT-4 cells using the MTT method; assay type: functional, Homo sapiens
In short: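 Mock-infected MT-4 cells were exposed to compound. Loss of viability was read by the MTT method, and CC50 was derived. Values are the mean of at least three experiments.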

[2] = Selectivity index (SI) is determined as the ratio of CC50/EC50; assay type: functional
In short: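 Ratio of CC50 to EC50, both taken from MTT read-outs in MT-4 cells: mock-infected cells for CC50 and HIV-1 IIIB-infected cells for EC50. Each value is the mean of at least three experiments.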

[3] = system: MT4; assay: Anti-HIV activity based on the protection against HIV-induced cytopathogenicity in MT-4 cells using MTT method; assay type: functional, cell-based, Homo sapiens
In short: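 MT-4 cells challenged with the X4 strain HIV-1 IIIB. Protection from virus-induced cytopathogenicity was read by the MTT method, and EC50 was derived. Values are the mean of at least three experiments.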

[4] = target: T1, C-X-C chemokine receptor type 4 (Homo sapiens, UniProt P61073); assay: (§1) Inhibitory activity based on the inhibition of [Ca2+] mobilization induced by human SDF-1alpha stimulation through CXCR4
In short: (§2)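 CHO cells transfected with CXCR4 were loaded with Fura-2-AM for 1–2 h and then pretreated with analogue. Recombinant human SDF-1α was added 3 min later. [Ca2+]i rise was measured spectrofluorometrically by a modified Fura-2 method, and IC50 was derived from inhibition of mobilization. Values are the mean of two experiments.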

[5] = target: T1, C-X-C chemokine receptor type 4; assay: as §1; in short: as §2; remark: listed apart in the source

T1 sequence (P61073 whole entry): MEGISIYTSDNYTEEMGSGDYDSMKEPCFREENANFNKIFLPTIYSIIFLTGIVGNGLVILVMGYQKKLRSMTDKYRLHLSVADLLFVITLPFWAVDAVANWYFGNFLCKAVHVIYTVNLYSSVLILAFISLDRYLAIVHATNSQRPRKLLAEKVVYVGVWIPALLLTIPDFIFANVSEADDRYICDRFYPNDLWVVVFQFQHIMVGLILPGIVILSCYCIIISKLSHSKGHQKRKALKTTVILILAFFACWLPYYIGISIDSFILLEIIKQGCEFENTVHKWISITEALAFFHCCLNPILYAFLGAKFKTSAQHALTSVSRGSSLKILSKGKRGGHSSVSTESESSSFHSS

IC50 [5] [µM] | Structure (SMILES) | CC50 ([1]; Homo sapiens, MT4) [µM] | SI [2] | EC50 ([3]; Homo sapiens, MT4) [µM] | EC50 ([3]; mt4) | also measured
 | Cc1cn([C@H]2C[C@H](N=[N+]=[N-])[C@@H](CO)O2)c(=O)[nH]c1=O [ZIDOVUDINE] | 12 | 35000 | 0.0003 |  | 
0.01 | C[C@H]1/C=C\[C@@H](CCCCN)NC(=O)[C@H](CCCCN)NC(=O)[C@H](CCCN=C(N)N)NC(=O)[C@H](Cc2ccc(O)cc2)NC(=O)[C@@H](NC(=O)[C@H](Cc2ccc3ccccc3c2)NC(=O)[C@H](CCCN=C(N)N)NC(=O)[C@@H](N)CCCN=C(N)N)CSSC[C@@H](C(=O)N[C@@H](CCCN=C(N)N)C(N)=O)NC(=O)[C@H](CCCNC(N)=O)NC(=O)[C@H](CCCN=C(N)N)NC(=O)[C@H](Cc2ccc(O)cc2)NC1=O |  |  |  | 0.0047 µM and 0.0019 µM | IC50 [4]: 0.005 µM
 | C[C@H]1/C=C\[C@@H](CCCCN)NC(=O)[C@H](CCCCN)NC(=O)[C@H](CCCN=C(N)N)NC(=O)[C@H](Cc2ccc(O)cc2)NC(=O)[C@@H](NC(=O)[C@H](Cc2ccc3ccccc3c2)NC(=O)[C@H](CCCN=C(N)N)NC(=O)[C@@H](N)CCCN=C(N)N)CSSC[C@@H](C(=O)N[C@@H](CCCN=C(N)N)C(=O)O)NC(=O)[C@H](CCCNC(N)=O)NC(=O)[C@H](CCCN=C(N)N)NC(=O)[C@H](Cc2ccc(O)cc2)NC1=O |  |  |  | < 0.0003 µM and 0.0019 µM | 
0.17 | C[C@H]1/C=C\[C@@H](CCCCN)NC(=O)[C@H](CCCCN)NC(=O)[C@H](CCCN=C(N)N)NC(=O)[C@H](Cc2ccc(O)cc2)NC(=O)[C@@H](NC(=O)[C@H](CSC23C[C@H]4C[C@@H](C2)C[C@@H](C3)C4)NC(=O)[C@H](CCCN=C(N)N)NC(=O)[C@@H](N)CCCN=C(N)N)CSSC[C@@H](C(=O)N[C@@H](CCCN=C(N)N)C(N)=O)NC(=O)[C@H](CCCNC(N)=O)NC(=O)[C@H](CCCN=C(N)N)NC(=O)[C@H](Cc2ccc(O)cc2)NC1=O |  |  |  | 0.0071 µM and 0.017 µM | 
 | C[C@H]1/C=C\[C@@H](CCCCN)NC(=O)[C@H](CCCCN)NC(=O)[C@@H](CCCN=C(N)N)NC(=O)[C@H](Cc2ccc(O)cc2)NC(=O)[C@@H](NC(=O)[C@H](CSC23C[C@H]4C[C@@H](C2)C[C@@H](C3)C4)NC(=O)[C@H](CCCN=C(N)N)NC(=O)[C@@H](N)CCCN=C(N)N)CSSC[C@@H](C(=O)N[C@@H](CCCN=C(N)N)C(N)=O)NC(=O)C(CCCNC(N)=O)NC(=O)[C@@H](CCCN=C(N)N)NC(=O)[C@H](Cc2ccc(O)cc2)NC1=O (some centres not stated) |  | 6900 and 3300 |  |  | 
 | Nc1ccn([C@H]2CC[C@@H](CO)O2)c(=O)n1 [ZALCITABINE] | 48 | 1500 | 0.033 |  | 
0.036 | C[C@H]1/C=C\[C@@H](CCCCN)NC(=O)[C@H](CCCCN)NC(=O)[C@H](CCCN=C(N)N)NC(=O)[C@H](Cc2ccc(O)cc2)NC(=O)[C@@H](NC(=O)[C@H](CSCc2ccccc2)NC(=O)[C@H](CCCN=C(N)N)NC(=O)[C@@H](N)CCCN=C(N)N)CSSC[C@@H](C(=O)N[C@@H](CCCN=C(N)N)C(N)=O)NC(=O)[C@H](CCCNC(N)=O)NC(=O)[C@H](CCCN=C(N)N)NC(=O)[C@H](Cc2ccc(O)cc2)NC1=O |  |  | 0.067 | 0.045 µM | 
 | C[C@H]1/C=C\[C@@H](CCCCN)NC(=O)[C@H](CCCCN)NC(=O)[C@H](CCCN=C(N)N)NC(=O)[C@H](Cc2ccc(O)cc2)NC(=O)[C@@H](NC(=O)[C@H](Cc2c[nH]c3ccccc23)NC(=O)[C@H](CCCN=C(N)N)NC(=O)[C@@H](N)CCCN=C(N)N)CSSC[C@@H](C(=O)N[C@@H](CCCN=C(N)N)C(N)=O)NC(=O)[C@H](CCCNC(N)=O)NC(=O)[C@H](CCCN=C(N)N)NC(=O)[C@H](Cc2ccc(O)cc2)NC1=O [listing 1 of 2 here] | 56 |  |  |  | CC50 [1]: 58 µM
 | C[C@H]1/C=C\[C@@H](CCCCN)NC(=O)[C@H](CCCCN)NC(=O)[C@@H](CCCN=C(N)N)NC(=O)[C@H](Cc2ccc(O)cc2)NC(=O)[C@@H](NC(=O)[C@H](CSCc2ccccc2)NC(=O)[C@H](CCCN=C(N)N)NC(=O)[C@@H](N)CCCN=C(N)N)CSSC[C@@H](C(=O)N[C@@H](CCCN=C(N)N)C(N)=O)NC(=O)C(CCCNC(N)=O)NC(=O)[C@@H](CCCN=C(N)N)NC(=O)[C@H](Cc2ccc(O)cc2)NC1=O (some centres not stated) |  | 810 and 1300 |  |  | 
 | C[C@H]1/C=C\[C@@H](CCCCN)NC(=O)[C@H](CCCCN)NC(=O)[C@H](CCCN=C(N)N)NC(=O)[C@H](Cc2ccc(O)cc2)NC(=O)[C@@H](NC(=O)[C@H](Cc2c[nH]c3ccccc23)NC(=O)[C@H](CCCN=C(N)N)NC(=O)[C@@H](N)CCCN=C(N)N)CSSC[C@@H](C(=O)N[C@@H](CCCN=C(N)N)C(N)=O)NC(=O)[C@H](CCCNC(N)=O)NC(=O)[C@H](CCCN=C(N)N)NC(=O)[C@H](Cc2ccc(O)cc2)NC1=O [listing 2 of 2 here] |  |  | 0.0037 | 0.0029 µM | IC50 [4]: 0.005 µM
